From ChEMBL document CHEMBL1141152, “Efficient transfection of DNA by liposomes formulated with cationic gemini amphiphiles” (2005) come the findings set out here.

What all share (type): functional, Rattus norvegicus
Test [1] can be described thus: Percentage survived cells of LA7 cell line done for 6 hr with compound (42.5 uM) in trypan blue exclusion dye test. In short, it runs like this:
(§1)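 LA7 rat mammary adenocarcinoma cells grown in DMEM with 10% FCS, penicillin/streptomycin, insulin and hydrocortisone (50 ng/mL each). Exposed 6 h to DMPC/cationic amphiphile liposomes (1/1; doubled amphiphile for single-headgroup surfactant), concentrations 425 μM to 8.5 μM; medium then replaced. Viability by Trypan blue exclusion 24 h later, counting unstained cells. Duplicates, at least five times; typical experiment shown.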

Test [2] is described as follows: Percentage survived cells of LA7 cell line done for 6 hr with compound (21.3 uM) in trypan blue exclusion dye test. In short, it runs like this:
as §1

Test [3] can be described thus: Percentage survived cells of LA7 cell line done for 6 hr with compound (85 uM) in trypan blue exclusion dye test. An outline of the steps: as §1
Test [4] in a line: Percentage survived cells of LA7 cell line done for 6 hr with compound (213 uM) in trypan blue exclusion dye test. In short, it runs like this: as §1
Test [5] in a line: Percentage survived cells of LA7 cell line done for 6 hr with compound (8.5 uM) in trypan blue exclusion dye test. In short, it runs like this: as §1

Consider `CCCCCCCCCCCCCCCC[N+](C)(C)CCOC.[Br-]`, for which the Survival in test [1] was 100%; in test [2] it was 100%; in test [3], 80%; in test [4], 50%; in test [5], 100%.
As for `CCCCCCCCCCCCCCCC[N+](C)(C)CCCC[N+](C)(C)CCCCCCCCCCCCCCCC.[Br-].[Br-]` [CATIONIC AMPHIPHILE], the Survival in test [1] was determined as 100%; in test [2], 100%; in test [3], 80%; in test [4], 50%; in test [5], 100%.
For the compound `CCCCCCCCCCCCCCCC[N+](C)(C)C[C@@H](OC)[C@@H](C[N+](C)(C)CCCCCCCCCCCCCCCC)OC.[Br-].[Br-]` [CATIONIC AMPHIPHILE], in test [5], the Survival turned out to be 100%.
Turning to `CCCCCCCCCCCCCCCC[N+](C)(C)C[C@H](OC)[C@@H](C[N+](C)(C)CCCCCCCCCCCCCCCC)OC.[Br-].[Br-]` [CATIONIC AMPHIPHILE], the Survival in test [1] came out at 30%; in test [2], 80%; in test [5], 100%.
For the compound `CCCCCCCCCCCCCCCC[N+](C)(C)C[C@H](OC)[C@H](C[N+](C)(C)CCCCCCCCCCCCCCCC)OC.[Br-].[Br-]` [CATIONIC AMPHIPHILE], the Survival was 10% in test [1], 90% in test [2] and 100% in test [5].
